In ChEMBL document CHEMBL3763128, “Synthesis and antibacterial evaluation of novel 4″-glycyl linked quinolyl-azithromycins with potent activity against macrolide-resistant pathogens” (2016) one finds MIC data, which are given here for eight compounds.

Holding throughout (assay type): functional
The test system of assay [1] is Streptococcus pneumoniae. Nature of the assay: Antibacterial activity against erythromycin-susceptible Streptococcus pneumoniae by agar microdilution method. An outline of the steps:
(§1)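 MIC by agar microdilution following NCCLS guidelines. Values in μg/mL. Only differences of more than one twofold dilution were treated as significant. Ery-S denotes erythromycin-susceptible strains.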

In assay [2] the test system is Staphylococcus aureus. Nature of the assay: Antibacterial activity against inducibly macrolide-lincosamide-streptogramin B resistant Staphylococcus aureus by agar microdilution method. The gist of the method: (§2)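 Agar microdilution per NCCLS guidelines; MIC reported in μg/mL; differences treated as significant only when more than a factor of 2 (one dilution) apart.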

Assay [3] relates to Moraxella catarrhalis. The assay is described as follows: Antibacterial activity against Moraxella catarrhalis by agar microdilution method. The gist of the method:
as §1

The test system of assay [4] is Haemophilus influenzae. The assay is described as follows: Antibacterial activity against Haemophilus influenzae by agar microdilution method. The gist of the method:
as §1

For assay [5], the system named is Streptococcus pyogenes. Nature of the assay: Antibacterial activity against erythromycin-susceptible Streptococcus pyogenes by agar microdilution method. An outline of the steps: as §1
For assay [6], the system named is Streptococcus pyogenes. The assay is described as follows: Antibacterial activity against inducibly macrolide-lincosamide-streptogramin B resistant Streptococcus pyogenes by agar microdilution method. An outline of the steps:
as §2

In assay [7] the test system is Staphylococcus aureus. Nature of the assay: Antibacterial activity against erythromycin-susceptible Staphylococcus aureus by agar microdilution method. An outline of the steps: as §1
In assay [8] the test system is Streptococcus pyogenes. Nature of the assay: Antibacterial activity against efflux mediated macrolide resistant Streptococcus pyogenes by agar microdilution method. The gist of the method: as §2
The subject of assay [9] is Staphylococcus aureus. Nature of the assay: Antibacterial activity against constitutive macrolide-lincosamide-streptogramin B resistant Staphylococcus aureus by agar microdilution method. An outline of the steps: as §2
Assay [10] concerns Staphylococcus aureus. The assay is described as follows: Antibacterial activity against efflux mediated macrolide resistant Staphylococcus aureus by agar microdilution method. An outline of the steps:
as §2

In assay [11] the test system is Streptococcus pyogenes. Nature of the assay: Antibacterial activity against constitutive macrolide-lincosamide-streptogramin B resistant Streptococcus pyogenes by agar microdilution method. The gist of the method:
as §2

Assay [12] relates to Streptococcus pneumoniae. Nature of the assay: Antibacterial activity against constitutive macrolide-lincosamide-streptogramin B resistant Streptococcus pneumoniae by agar microdilution method. An outline of the steps:
as §2

For assay [13], the system named is Streptococcus pneumoniae. Nature of the assay: Antibacterial activity against efflux mediated macrolide resistant Streptococcus pneumoniae by agar microdilution method. An outline of the steps: as §2

≈ marks a conversion by molar mass, not a printed value. Some results are limits rather than exact numbers.

On to `CC[C@H]1OC(=O)[C@@H](C)[C@H](O[C@@H]2C[C@](C)(OC)[C@H](OC(=O)CNC(=O)CCNCCNc3cc4c(=O)c(C(=O)O)cn(C5CC5)c4cc3Cl)[C@@H](C)O2)[C@H](C)[C@H](O[C@H]2O[C@@H](C)C[C@@H](N(C)C)[C@@H]2O)[C@@](C)(O)C[C@H](C)CN(C)[C@@H](C)[C@H](O)[C@@]1(C)O` (stereo in doubt), for which the MIC in [1] was at most 0.125 µg/mL; in assay [2], 1 µg/mL (≈ 0.846 µM); in assay [3] it was 0.125 µg/mL (≈ 0.106 µM); in assay [4], 0.5 µg/mL (≈ 0.423 µM); in assay [5] it was at most 0.125 µg/mL; in [6], 0.25 µg/mL (≈ 0.212 µM). For the same compound, the MIC in assay [7] is at most 0.125 µg/mL; in assay [8], 0.25 µg/mL (≈ 0.212 µM); in assay [9] it was over 64 µg/mL; in [10], 0.5 µg/mL (≈ 0.423 µM); in [11], 0.5 µg/mL (≈ 0.423 µM); in assay [12], 0.5 µg/mL (≈ 0.423 µM). For the same compound, the MIC in assay [13] stood at 0.25 µg/mL (≈ 0.212 µM).
Turning to `CC[C@H]1OC(=O)[C@@H](C)[C@H](O[C@@H]2C[C@](C)(OC)[C@H](OC(=O)CNCCCNCCOCCOCCNc3cc4c(=O)c(C(=O)O)cn(C5CC5)c4cc3Cl)[C@@H](C)O2)[C@H](C)[C@H](O[C@H]2O[C@@H](C)C[C@@H](N(C)C)[C@@H]2O)[C@@](C)(O)C[C@H](C)CN(C)[C@@H](C)[C@H](O)[C@@]1(C)O` (stereo in doubt), the MIC in assay [1] is at most 0.125 µg/mL; in assay [2] it was 1 µg/mL (≈ 0.796 µM); in assay [3], 0.5 µg/mL (≈ 0.398 µM); in assay [4] it was 2 µg/mL (≈ 1.59 µM); in assay [5], at most 0.125 µg/mL; in assay [6], 0.25 µg/mL (≈ 0.199 µM). The MIC in assay [7] is at most 0.125 µg/mL; in [8], 1 µg/mL (≈ 0.796 µM); in assay [9], over 64 µg/mL; in [10], 1 µg/mL (≈ 0.796 µM); in assay [11] it was 2 µg/mL (≈ 1.59 µM); in assay [12], 1 µg/mL (≈ 0.796 µM). The MIC in assay [13] was 0.5 µg/mL (≈ 0.398 µM).
As to `CCC1OC(=O)[C@H](C)[C@@H](O[C@H]2C[C@@](C)(OC)[C@@H](OC(=O)CNCCCNCCOCCNc3cc4c(cc3F)c(=O)c(C(=O)O)cn4C3CC3)[C@H](C)O2)C(C)[C@@H](O[C@@H]2O[C@H](C)C[C@H](N(C)C)[C@H]2O)[C@](C)(O)C[C@@H](C)CN(C)[C@H](C)[C@@H](O)[C@]1(C)O` (single isomer, unassigned), the MIC in assay [1] was at most 0.125 µg/mL; in [2], 2 µg/mL (≈ 1.67 µM); in [3], 1 µg/mL (≈ 0.836 µM); in assay [4] it was 2 µg/mL (≈ 1.67 µM); in [5] it was at most 0.125 µg/mL; in [6], 0.5 µg/mL (≈ 0.418 µM). Moreover, the MIC in assay [7] was 0.25 µg/mL (≈ 0.209 µM); in [8], 2 µg/mL (≈ 1.67 µM); in assay [9] it was over 64 µg/mL; in assay [10], 1 µg/mL (≈ 0.836 µM); in assay [11] it was 4 µg/mL (≈ 3.35 µM); in [12], 2 µg/mL (≈ 1.67 µM). In assay [13], this compound gave an MIC of 0.25 µg/mL (≈ 0.209 µM).
Turning to `CCC1OC(=O)[C@H](C)[C@@H](O[C@H]2C[C@@](C)(OC)[C@@H](OC(=O)CNC(=O)CCNCCOCCNc3cc4c(cc3F)c(=O)c(C(=O)O)cn4C3CC3)[C@H](C)O2)C(C)[C@@H](O[C@@H]2O[C@H](C)C[C@H](N(C)C)[C@H]2O)[C@](C)(O)C[C@@H](C)CN(C)[C@H](C)[C@@H](O)[C@]1(C)O` (single isomer, unassigned), the MIC in [1] was at most 0.125 µg/mL; in assay [2], 4 µg/mL (≈ 3.31 µM); in [3], 1 µg/mL (≈ 0.827 µM); in [4], 4 µg/mL (≈ 3.31 µM); in [5], at most 0.125 µg/mL; in [6] it was 4 µg/mL (≈ 3.31 µM). Further, the MIC in assay [7] is 0.25 µg/mL (≈ 0.207 µM); in assay [8], 8 µg/mL (≈ 6.61 µM); in assay [9], over 64 µg/mL; in [10], 4 µg/mL (≈ 3.31 µM); in assay [11], 16 µg/mL (≈ 13.2 µM); in [12], 8 µg/mL (≈ 6.61 µM). This compound also registered an MIC in [13] of 4 µg/mL (≈ 3.31 µM).
For the compound `CCC1OC(=O)[C@H](C)[C@@H](O[C@H]2C[C@@](C)(OC)[C@@H](OC(=O)CNC(=O)CCNCCOCCNc3cc4c(=O)c(C(=O)O)cn(C5CC5)c4cc3Cl)[C@H](C)O2)C(C)[C@@H](O[C@@H]2O[C@H](C)C[C@H](N(C)C)[C@H]2O)[C@](C)(O)C[C@@H](C)CN(C)[C@H](C)[C@@H](O)[C@]1(C)O` (single isomer, unassigned), the MIC in assay [1] was at most 0.125 µg/mL; in assay [2], 2 µg/mL (≈ 1.63 µM); in assay [3], 0.5 µg/mL (≈ 0.408 µM); in [4], 2 µg/mL (≈ 1.63 µM); in assay [5], at most 0.125 µg/mL; in [6], 0.5 µg/mL (≈ 0.408 µM). Besides, the MIC in [7] was at most 0.125 µg/mL; in [8] it was 1 µg/mL (≈ 0.816 µM); in assay [9], over 64 µg/mL; in assay [10], 1 µg/mL (≈ 0.816 µM); in assay [11] it was 2 µg/mL (≈ 1.63 µM); in assay [12], 1 µg/mL (≈ 0.816 µM). This compound displayed an MIC in [13] of 0.5 µg/mL (≈ 0.408 µM).
For `CC[C@H]1OC(=O)[C@@H](C)[C@H](O[C@H]2C[C@@](C)(OC)[C@@H](OC(=O)CN)[C@H](C)O2)[C@@H](C)[C@H](O[C@H]2O[C@@H](C)C[C@@H](N(C)C)[C@@H]2O)[C@@](C)(O)C[C@H](C)CN(C)[C@@H](C)[C@@H]2OC(=O)O[C@@]12C`, the MIC was at most 0.125 µg/mL in assay [1]; over 64 µg/mL in [2]; over 64 µg/mL in assay [3]; over 64 µg/mL in [4]; at most 0.125 µg/mL in assay [5]; 32 µg/mL (≈ 38.5 µM) in assay [6]. For the same compound, the MIC is 32 µg/mL (≈ 38.5 µM) in [7]; over 64 µg/mL in [8]; over 64 µg/mL in assay [9]; over 64 µg/mL in assay [10]; over 64 µg/mL in [11]; over 64 µg/mL in [12]. The compound also had an MIC in [13] of 32 µg/mL (≈ 38.5 µM).
On to `CCC1OC(=O)[C@H](C)[C@@H](O[C@H]2C[C@@](C)(OC)[C@@H](OC(=O)CNC(=O)CSc3cnc4ccccc4n3)[C@H](C)O2)C(C)[C@@H](O[C@@H]2O[C@H](C)C[C@H](N(C)C)[C@H]2O)[C@](C)(O)C[C@@H](C)CN(C)[C@H](C)[C@@H](O)[C@]1(C)O` (single isomer, unassigned), for which the MIC is at most 0.125 µg/mL in assay [1]; 1 µg/mL (≈ 0.992 µM) in assay [2]; 16 µg/mL (≈ 15.9 µM) in assay [3]; 8 µg/mL (≈ 7.93 µM) in assay [4]; at most 0.125 µg/mL in assay [5]; 8 µg/mL (≈ 7.93 µM) in assay [6]. The MIC in assay [7] was 4 µg/mL (≈ 3.97 µM); in [8], 0.5 µg/mL (≈ 0.496 µM); in assay [9] it was over 64 µg/mL; in assay [10], 8 µg/mL (≈ 7.93 µM); in [11] it was 32 µg/mL (≈ 31.7 µM); in assay [12] it was 16 µg/mL (≈ 15.9 µM). Besides, in [13], the MIC worked out at 0.25 µg/mL (≈ 0.248 µM).
With `CCC1OC(=O)[C@H](C)[C@@H](O[C@H]2C[C@@](C)(OC)[C@@H](OC(=O)CNCCCNCCOCCNc3cc4c(=O)c(C(=O)O)cn(C5CC5)c4cc3Cl)[C@H](C)O2)C(C)[C@@H](O[C@@H]2O[C@H](C)C[C@H](N(C)C)[C@H]2O)[C@](C)(O)C[C@@H](C)CN(C)[C@H](C)[C@@H](O)[C@]1(C)O` (single isomer, unassigned), the MIC is at most 0.125 µg/mL in assay [1]; 0.5 µg/mL (≈ 0.413 µM) in assay [2]; 0.25 µg/mL (≈ 0.206 µM) in assay [3]; 2 µg/mL (≈ 1.65 µM) in [4]; at most 0.125 µg/mL in assay [5]; 0.25 µg/mL (≈ 0.206 µM) in assay [6]. For the same compound, the MIC is at most 0.125 µg/mL in [7]; 0.5 µg/mL (≈ 0.413 µM) in assay [8]; over 64 µg/mL in [9]; 0.5 µg/mL (≈ 0.413 µM) in assay [10]; 1 µg/mL (≈ 0.825 µM) in [11]; 0.25 µg/mL (≈ 0.206 µM) in assay [12]. In addition, the MIC in assay [13] amounted to 0.25 µg/mL (≈ 0.206 µM).
